Sampled rows, rich in hits. Any-hit rate of the full collection: about 2.8%.
p-CIP stab down = p/CIP-EGFP fusion destabilizers, primary screen, fluorescence, F442A cells | 0.01% of 290,000 active | Q05BA5 | decrease of EGFP signal, % at 10 µM | 16 h;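 active means EGFP signal decrease of at least 30% at 10 µM or well 3 SD below plate mean, unless failing retest; inactive means the rest, including hits failing retest or dose response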
T cruzi repl = inhibitors of intracellular T. cruzi growth, primary screen, luminescence, NIH3T3 host cells; T. cruzi beta-gal in NIH3T3, 90 h; inhibition, % (test concentration not listed); 1.4% of 300,000 active; AID 1885, 2009;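 active means mean inhibition across valid replicates above about 55%, limit read from the data; inconclusive means mean below that limit but half or more replicates reach it; inactive means mean below it, under half of replicates reach it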;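 further: signal also drops with host cell toxicity which is not excluded here; higher percent means less beta-gal luminescence so fewer parasites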
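Assay system: NIH/3T3 host cells with β-galactosidase reporter T. cruzi; input: 5,000 host fibroblasts per well; compound: single 50 nL compound addition per well in DMSO; timing: ≥90 h infection period, 3 h prior cell attachment; measured by: GalScreen β-gal luminescence, detergent lysis, 60 min; evaluation: percent inhibition of parasite-derived β-gal signal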
PP1 counter = PP1-alpha phosphatase inhibitors, primary screen, counter-screen for PP5 inhibitor project, biochemical, fluorescence, OMFP substrate, single point; inhibition, % at 6.7 µM; AID 2235, 2010; 0.9% of 320,000 active; purified PP1alpha; Serine/threonine-protein phosphatase PP1-alpha catalytic subunit (Homo sapiens), P62136;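 active means inhibition above the mean inhibition of all tested compounds plus 3 SD, computed separately for each screening campaign, cut at about 15% in these data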
AI-2 QS modul = Vibrio harveyi AI-2 quorum sensing modulators, primary screen, JMH597 strain, luminescence/OD600 ratio; Vibrio harveyi JMH597 AI-2 luminescence/OD600 ratio, 9 h; active compounds read low; strain lacks LuxN and CqsS sensors; 0 = neutral-control median; activity change, % at 7.5 µM; 0.4% of 300,000 active; AID 2094, 2009; in the data active means activity change below about -75%, passing the limit was not always enough; inconclusive means no clear call, values can overlap the other calls;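 further: luminescence divided by OD600 gain over 9 h not by final OD600 alone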
UBC13 polyUb = UBC13 polyubiquitin chain formation inhibitors, primary screen, biochemical, TR-FRET, uHTS; Ubiquitin-conjugating enzyme E2 N (Homo sapiens), P61088; 0.47% of 330,000 active; inhibition, % at 20 µM; in the data active means inhibition above about 45%, passing the limit was not always enough; inconclusive means no clear call, values can overlap the other calls
Target sequence (P61088 whole entry, looked up): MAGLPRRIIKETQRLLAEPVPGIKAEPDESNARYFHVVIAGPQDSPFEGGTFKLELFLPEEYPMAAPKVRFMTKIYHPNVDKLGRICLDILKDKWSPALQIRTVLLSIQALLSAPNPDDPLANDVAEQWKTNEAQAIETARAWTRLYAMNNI
PP1 inh confirm = PP1 phosphatase inhibitors, confirmation, biochemical, fluorescence, OMFP substrate, triplicate. shares compounds with PP1 counter. purified PP1alpha. inhibition, % at 6.7 µM. 52% of 1,900 active. AID 2358, 2010;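 active means mean PP1 inhibition above a set limit taken from the earlier primary screen, cut at about 15% in these data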
PP5 counter = PP5 phosphatase inhibition by PP1 hits, confirmation, counter-screen for PP1 inhibitor project, biochemical, fluorescence, triplicate. purified PP5c, OMFP fluorescence. shares compounds with PP1 counter. inhibition, % at 6.7 µM. AID 2360, 2010. 4% of 1,900 active;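 active means mean PP5 inhibition over triplicate wells above about 9.5% taken from the earlier PP1 screen, limit read from the data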
Target sequence (P53041 whole entry, looked up): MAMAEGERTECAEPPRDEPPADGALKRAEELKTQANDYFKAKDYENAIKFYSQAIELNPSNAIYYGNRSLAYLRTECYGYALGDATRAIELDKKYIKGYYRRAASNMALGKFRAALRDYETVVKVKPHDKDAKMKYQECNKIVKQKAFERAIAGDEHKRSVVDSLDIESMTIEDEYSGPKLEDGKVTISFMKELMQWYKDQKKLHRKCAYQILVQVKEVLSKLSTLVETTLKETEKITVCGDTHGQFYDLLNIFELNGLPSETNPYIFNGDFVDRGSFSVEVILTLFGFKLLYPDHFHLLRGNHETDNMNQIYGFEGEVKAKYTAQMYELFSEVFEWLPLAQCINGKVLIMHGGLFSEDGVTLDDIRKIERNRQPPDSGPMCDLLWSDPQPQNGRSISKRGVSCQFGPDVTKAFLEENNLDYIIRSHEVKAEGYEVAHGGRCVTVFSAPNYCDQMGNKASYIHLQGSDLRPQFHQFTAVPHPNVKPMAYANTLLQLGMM
A number is an active result; . = inactive; ? = inconclusive; / = not tested or not shown.

SMILES	p-CIP stab down	T cruzi repl	PP1 counter	AI-2 QS modul	UBC13 polyUb	PP1 inh confirm	PP5 counter
NC(=O)CC(NC(=O)Cc1ccc(Br)cc1)c1ccc(N2CCN(c3ccc(F)cc3)CC2)c([N+](=O)[O-])c1 (stereo unspecified)	.	.	18	.	.	.	.
O=C(O)CN1C(=O)/C(=C\c2ccccc2OCc2ccc(Cl)cc2Cl)SC1=S	.	.	24	.	.	21	.
CCOc1ccccc1N1CCN(Cc2cnc(-c3ccccc3)[nH]2)CC1	.	/	.	.	.	/	/
CN(C)c1ccc(NC(=O)C(=O)C2C(=O)Nc3ccccc32)cc1 (stereo unspecified)	.	.	21	.	.	.	.
Cc1ccc(CN2C(=O)C3CCCN3c3ccc(C#N)cc32)cc1 (stereo unspecified)	.	.	18.3	.	.	.	.
O=C(CCc1nnc(-c2ccsc2)o1)N1CCc2c(Cl)cccc2C1	.	.	.	.	.	/	/
c1ccc(-c2c(-c3ccccc3)n(Cc3ccco3)c3ncnc(NCCCn4ccnc4)c23)cc1	.	.	24	.	.	.	.
Nc1nc(-c2ccc(-c3ccccc3)cc2)cs1	.	.	.	.	.	/	/
O=C(CCN1C(=O)/C(=C\c2ccccc2F)SC1=S)Nc1ccc(C(=O)O)c(O)c1	.	.	20.2	.	.	19.5	.
CC(C)(C)c1ccc(-c2nn(CCC#N)cc2/C=N/O)cc1	.	.	32	.	.	.	.
CN(c1ccccc1)S(=O)(=O)c1ccc(NC(=O)c2ccccc2)cc1	.	.	.	.	.	/	/
CC1=C(C(=O)Nc2ccccc2)C(c2ccco2)C(C#N)=C(SCc2ccccc2)N1 (stereo unspecified)	.	.	23	.	.	.	.
CCc1ccc(N=Nc2ccc(O)c3[nH]cnc23)cc1	/	/	21.3	/	.	.	.
COc1cc(C2c3c(c(C)c(C)oc3=O)Oc3c(C)c(C)oc(=O)c32)ccc1OS(=O)(=O)c1ccc(C)cc1	/	/	21.3	/	.	26.0	.
Cn1nc(C(F)(F)F)c(-c2ccc(Br)cc2)c1NC(=O)c1nccnc1C(=O)O	.	.	.	.	.	/	/
COCC(=O)NC1CCN(S(=O)(=O)c2cccc(C(C)=O)c2)CC1	.	.	.	.	.	/	/
COc1ccccc1NC(=O)N(Cc1ccco1)Cc1cc2ccc(C)c(C)c2[nH]c1=O	.	.	.	.	.	/	/
COc1cccc(NC(=O)Nc2nnc(Cc3ccc(F)cc3)s2)c1	.	.	.	.	.	/	/
CSc1nc(N2CCN(c3ccccc3)CC2)cc(N2CCN(c3ccccc3)CC2)n1	.	.	.	.	.	/	/
CC(=O)N1CCN(S(=O)(=O)c2cccc(C(=O)Nc3nccs3)c2)CC1	.	.	.	.	.	/	/
O=C(OCc1nnc(-c2ccc(Cl)cc2)o1)c1ccncc1	.	.	.	.	.	/	/
N=c1c2c(-c3ccccc3)c(-c3ccccc3)n(Cc3ccco3)c2ncn1Cc1ccccc1	.	.	28	.	.	.	.
COc1ccc(/C=C(/CC(=O)Nc2ccccc2)c2nc3ccccc3s2)cc1	.	.	.	.	.	/	/
COc1ccc(/C=N\NC(=O)c2cc(O)c(O)c(O)c2)cc1COc1ccc(C(=O)OCC(C)C)cc1	.	.	26.8	.	.	25.3	.
Cc1c(/C=N/n2cnnc2)c2ccccc2n1CCOc1ccc(Cl)cc1	.	.	28.6	.	.	.	.
SMILES	p-CIP stab down	T cruzi repl	PP1 counter	AI-2 QS modul	UBC13 polyUb	PP1 inh confirm	PP5 counter
COc1ccc2[nH]c3c(=O)n(CCCCC(=O)N4CCCC4)c(=S)[nH]c3c2c1	.	.	36.2	.	.	32.8	.
CCOC(=O)c1ccc(-n2c(O)c(/C=N/NC(=O)C3COc4ccccc4O3)c3ccccc3c2=O)cc1 (stereo unspecified)	.	.	30.9	.	.	32.7	.
Cc1ccc(OCCN2C(=O)C(=O)c3cc(C)ccc32)cc1	.	.	18.4	.	.	.	.
COc1ccc(OC)c(C(=O)CSc2nnc(-c3cccnc3)n2C)c1	.	.	.	.	.	/	/
CS(=O)(=O)NCC(c1cccnc1)N1CCN(c2ccc(F)cc2)CC1 (stereo unspecified)	.	.	/	.	/	/	/
Cc1nc(S/C(=C/c2ccc(-c3cc(Cl)ccc3C)o2)C(=O)O)n[nH]1	.	.	18.8	.	.	18.4	.
COc1cccc(/C=C/c2ccc3cccc(O)c3n2)c1	.	?	19.0	.	.	18.7	.
CCCCCCN(C(=O)CCCCCN1C(=O)NC(c2ccc(-c3ccccc3)cc2)C(C(=O)OCc2ccccc2)=C1C)C(C(=O)NCCCC)c1ccccn1 (stereo unspecified)	.	.	/	.	.	/	/
COc1ccc(CN(CC(=O)NCC2CCCO2)C(=O)CNS(=O)(=O)c2ccccc2)cc1 (stereo unspecified)	.	.	.	.	.	/	/
O=C(Nc1ccc2nc(-c3ccccc3)[nH]c2c1)c1ccco1	.	.	.	.	.	/	/
COc1cc(OC)cc(C(=O)Nn2c(C)nc3ccccc3c2=O)c1	.	.	.	.	.	/	/
O=C(Nc1nc(-c2ccccn2)cs1)Nc1ccc(F)cc1F	.	55.5	38.2	.	.	41.9	.
COc1cc(/C=N/Nc2nc(Nc3ccc(C)cc3)nc(-n3nc(C)cc3C)n2)cc(OC)c1OC	.	58.1	22.2	.	.	21.4	.
Cc1cc(C(F)(F)F)nn1CC(=O)NCc1ccco1	.	.	18	.	.	.	.
Cc1ccc(NC(=O)Cn2c(O)c(N=NC(N)=S)c3ccccc32)cc1	.	.	20.6	.	.	.	.
COc1ccc(S(=O)(=O)Nc2ccc(F)c(F)c2)cc1C(=O)N1CCOCC1	.	.	22	.	.	.	.
COc1ccc(O)c(/C=N/Nc2nc(C)cc(-c3ccccc3)n2)c1	/	.	.	.	.	/	/
Clc1cccc(-c2sc(Nc3ccccc3)n[n+]2-c2ccccc2)c1Cl	.	.	.	.	.	/	/
COc1ccc(O)c(/C=N/Nc2nc(Nc3ccccc3)nc(-n3nc(C)cc3C)n2)c1	.	.	21.3	.	.	25.2	.
COc1ccccc1N1CCN(S(=O)(=O)CCNC(=O)C2CCCCC2)CC1	/	.	.	.	.	/	/

Screening results: PubChem, several laboratories
